Assays:
Cavia porcellus [1] = experiment: Minimal effective dose that resulted in significant delay in the onset of arrhythmias in guinea pig with iv administration of aconitine hydrochloride; type: functional; conditions: read-out: MED
Procedure, shortened: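 Guinea pigs (n = 6 per dose, parallel groups) received agent or saline iv (1 mL/kg) 10 min before a lethal aconitine hydrochloride challenge (34 μg/kg iv). Times to first PVC, sustained VT and VF (>15 s) were recorded and compared with concurrent controls by one-way ANOVA. MED taken from an ascending semilogarithmic dose escalation as the dose giving significant delay in arrhythmia onset.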

Cavia porcellus [2] = experiment: Effective dose in vivo for cardiac refractoriness (ERP) using paced guinea pig model; type: functional
Procedure, shortened: (§1)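 Guinea pig paced in vivo model. Hemodynamics recorded in normal sinus rhythm; ERP measured during brief pacing at baseline and 10 min after dosing. Bolus of 1 mL/kg via left ventricular catheter for doses <10 mg/kg; higher doses infused over 1 min. Cumulative dosing every 15 min up to the maximally tolerated dose (dP/dt reduced >50%). ED20 (ERP +20 ms) and dP/dt20 (20% drop in LV pressure-rise rate) derived by linear regression of individual dose-response curves.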

Cavia porcellus [3] = experiment: In vivo index of cardiac contractility using paced guinea pig model; type: functional; procedure, shortened: as §1
Canis familiaris = experiment: Minimal effective dose that resulted in significant reduction in PVC frequency in conscious dogs by po administration after 24 hours of coronary artery ligation; type: functional; conditions: Canis lupus familiaris, read-out: MED
Procedure, shortened: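 Dogs (8.0–19.1 kg) underwent LAD occlusion under halothane anesthesia with Holter electrodes. 24 h after occlusion, animals with PVCs exceeding 50% of heart rate were dosed orally by gavage with agent in water (n = 4 per group). Holter recorded 1 h before and 12–24 h after dosing.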

Felis catus [4] = experiment: Ventricular fribrillation threshold (VFT) after iv administration to anesthetized, acutely infarcted cats at 1 mg/kg; type: functional, Heart
Procedure, shortened: (§2)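 Anesthetized cats given a slow iv bolus, with single-stage LAD occlusion 10 min later. Stimulating current raised until fibrillation; three baseline sequences about 15 min apart. Pacing repeated every 15 min for 2 h after occlusion, then every 30 min, for 5 h in total. Values are the mean maximum change over 5 h in VFT (mamps) or ERP (ms); cardioversion at 14–50 J.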

[5] = biological target: Sodium channel protein type 5 subunit alpha (cardiac sodium channel) (Rattus norvegicus, UniProt P15389); experiment: in vitro; conditions: sodium channel from cardiac myocytes, probe [3H]batrachotoxin ([3H]BTX)
Sequence of Sodium channel protein type 5 subunit alpha (cardiac sodium channel) (P15389 whole entry): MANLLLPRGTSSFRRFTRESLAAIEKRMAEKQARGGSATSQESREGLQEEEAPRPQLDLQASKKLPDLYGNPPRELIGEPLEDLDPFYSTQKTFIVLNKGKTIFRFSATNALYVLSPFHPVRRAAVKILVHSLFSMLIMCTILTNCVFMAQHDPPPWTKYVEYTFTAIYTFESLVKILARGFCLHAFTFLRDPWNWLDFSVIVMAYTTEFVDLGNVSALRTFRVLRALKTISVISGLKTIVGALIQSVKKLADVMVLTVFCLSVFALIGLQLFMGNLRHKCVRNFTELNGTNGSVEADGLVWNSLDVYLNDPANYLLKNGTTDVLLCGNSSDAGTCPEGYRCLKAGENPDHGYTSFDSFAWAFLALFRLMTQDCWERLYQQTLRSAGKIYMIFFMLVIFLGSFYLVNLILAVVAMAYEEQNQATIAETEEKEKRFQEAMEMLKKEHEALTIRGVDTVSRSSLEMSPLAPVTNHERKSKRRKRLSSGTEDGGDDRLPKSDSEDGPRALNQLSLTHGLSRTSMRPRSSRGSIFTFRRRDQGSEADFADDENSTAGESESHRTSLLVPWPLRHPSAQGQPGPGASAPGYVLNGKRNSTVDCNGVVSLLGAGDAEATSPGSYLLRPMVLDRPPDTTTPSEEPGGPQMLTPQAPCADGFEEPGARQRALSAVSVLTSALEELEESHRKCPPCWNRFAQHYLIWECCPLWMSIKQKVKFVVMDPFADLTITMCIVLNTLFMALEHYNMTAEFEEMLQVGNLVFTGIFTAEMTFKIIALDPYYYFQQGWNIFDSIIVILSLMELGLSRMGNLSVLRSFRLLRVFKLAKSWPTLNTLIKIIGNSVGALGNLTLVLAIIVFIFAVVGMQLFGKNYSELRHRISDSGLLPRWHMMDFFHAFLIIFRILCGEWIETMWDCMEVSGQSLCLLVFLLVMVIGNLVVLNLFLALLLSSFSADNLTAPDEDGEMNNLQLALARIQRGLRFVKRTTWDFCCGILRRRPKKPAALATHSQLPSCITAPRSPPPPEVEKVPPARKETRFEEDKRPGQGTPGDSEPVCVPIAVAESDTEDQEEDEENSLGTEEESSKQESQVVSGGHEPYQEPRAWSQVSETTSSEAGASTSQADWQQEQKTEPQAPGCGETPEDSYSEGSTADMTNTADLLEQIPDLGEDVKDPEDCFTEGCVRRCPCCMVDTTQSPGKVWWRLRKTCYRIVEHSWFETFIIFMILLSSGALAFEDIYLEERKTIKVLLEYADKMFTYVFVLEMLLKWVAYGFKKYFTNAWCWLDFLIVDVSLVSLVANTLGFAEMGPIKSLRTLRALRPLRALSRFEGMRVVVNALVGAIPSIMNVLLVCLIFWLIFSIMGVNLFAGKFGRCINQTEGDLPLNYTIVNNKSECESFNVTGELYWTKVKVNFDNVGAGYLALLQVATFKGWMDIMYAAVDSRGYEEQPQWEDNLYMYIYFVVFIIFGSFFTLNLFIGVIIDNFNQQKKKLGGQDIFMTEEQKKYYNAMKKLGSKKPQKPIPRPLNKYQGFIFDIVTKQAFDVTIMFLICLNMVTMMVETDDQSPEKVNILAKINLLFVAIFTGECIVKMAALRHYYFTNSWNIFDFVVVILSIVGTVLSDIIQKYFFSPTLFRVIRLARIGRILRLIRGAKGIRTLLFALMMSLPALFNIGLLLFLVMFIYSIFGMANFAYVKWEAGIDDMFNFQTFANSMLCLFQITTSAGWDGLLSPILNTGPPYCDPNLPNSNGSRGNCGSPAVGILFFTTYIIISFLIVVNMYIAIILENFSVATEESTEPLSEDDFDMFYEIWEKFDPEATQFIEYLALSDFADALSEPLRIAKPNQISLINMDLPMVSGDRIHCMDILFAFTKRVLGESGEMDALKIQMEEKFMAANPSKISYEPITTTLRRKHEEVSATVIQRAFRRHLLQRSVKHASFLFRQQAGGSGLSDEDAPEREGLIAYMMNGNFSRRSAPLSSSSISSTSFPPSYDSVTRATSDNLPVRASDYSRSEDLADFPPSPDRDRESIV

Felis catus [6] = experiment: Effective refractory period (ERP) after iv administration to anesthetized, acutely infarcted cats at 1 mg/kg; type: functional; procedure, shortened: as §2
Felis catus [7] = experiment: Ventricular fribrillation threshold (VFT) after iv administration to anesthetized, acutely infarcted cats at 5 mg/kg; type: functional, Heart
Procedure, shortened: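 Anesthetized cats received a slow iv bolus of test agent, followed 10 min later by single-stage LAD occlusion. Before dosing, VFT was measured three times about 15 min apart as baseline, raising the stimulating current until fibrillation was induced. After occlusion, pacing was repeated every 15 min for 2 h, then every 30 min, to 5 h. The value is the mean maximum VFT change (mamps) over 5 h.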

Felis catus [8] = experiment: Effective refractory period (ERP) after iv administration to anesthetized, acutely infarcted cats at x mg/kg; type: functional; procedure, shortened: as §2
Felis catus [9] = experiment: Effective refractory period (ERP) after iv administration to anesthetized, acutely infarcted cats at 3 mg/kg; type: functional; procedure, shortened: as §2
Felis catus [10] = experiment: Ventricular fribrillation threshold (VFT) after iv administration to anesthetized, acutely infarcted cats at 3 mg/kg; type: functional, Heart; procedure, shortened: as §2
Felis catus [11] = experiment: Effective refractory period (ERP) after iv administration to anesthetized, acutely infarcted cats at 0.03 mg/kg; type: functional; procedure, shortened: as §2
Felis catus [12] = experiment: Ventricular fribrillation threshold (VFT) after iv administration to anesthetized, acutely infarcted cats at 0.03 mg/kg; type: functional, Heart; procedure, shortened: as §2
Felis catus [13] = experiment: Effective refractory period (ERP) after iv administration to anesthetized, acutely infarcted cats at 0.3 mg/kg; type: functional; procedure, shortened: as §2
Felis catus [14] = experiment: Ventricular fribrillation threshold (VFT) after iv administration to anesthetized, acutely infarcted cats at 0.3 mg/kg; type: functional, Heart; procedure, shortened: as §2

Row | Structure (SMILES) | minimal effective dose (Cavia porcellus [1]) [mg/kg] | ED20 (Cavia porcellus [2]) [mg/kg] | dP/dt20 (Cavia porcellus [3]) [mg/kg] | minimal effective dose (Canis familiaris) [mg/kg] | VFT (Felis catus [4]) [mA] | inhibition at 10 µM [5] [%] | ERP (Felis catus [6]) [ms] | VFT (Felis catus [7]) [mA] | ERP (Felis catus [8]) [ms] | ERP (Felis catus [9]) [ms] | VFT (Felis catus [10]) [mA] | ERP (Felis catus [11]) [ms] | VFT (Felis catus [12]) [mA] | ERP (Felis catus [13]) [ms] | VFT (Felis catus [14]) [mA]
1 | CCC1=NC(c2ccccc2)c2ccccc2CN1C.Cl (centres undefined) | 3 | 0.6 | 0.8 | 10 | 84 | 50 | 13 |  |  |  |  |  |  |  | 
2 | CN1Cc2ccccc2C(c2ccccc2)N=C1CCc1ccccc1.Cl (centres undefined) | < 3 | 0.04 | 0.02 | 3 | 95 |  | 61 |  |  |  |  |  |  |  | 
3 | CC(C)N(CCC(C(N)=O)(c1ccccc1)c1ccccn1)C(C)C (centres undefined) [DISOPYRAMIDE] | 1 | 0.2 | 0.03 | 40 |  | 17 |  | 73 | 26 |  |  |  |  |  | 
4 | CN1Cc2ccccc2[C@H](c2ccccc2)N=C1CCc1ccccc1.Cl | 0.1 | 0.02 | 0.02 | 10 | 82 |  | 21 |  |  |  |  |  |  |  | 
5 | O=C(NCC1CCCCN1)c1cc(OCC(F)(F)F)ccc1OCC(F)(F)F (centres undefined) [FLECAINIDE] | 3 | 12.8 | 1.8 | 10 |  | 74 |  |  |  | 5 | 30 |  |  |  | 
6 | CN(CCOc1ccc(NS(C)(=O)=O)cc1)CCc1ccc(NS(C)(=O)=O)cc1 [DOFETILIDE] |  |  |  |  |  |  |  |  |  |  |  | 85 | 43 |  | 
7 | CCC1=NC(C)(c2ccccc2)c2ccccc2CN1C.O=C(O)/C=C/C(=O)O (centres undefined) | < 3 | 0.7 | 1.2 | 10 |  | 60 |  |  | 78 |  | 81 |  |  |  | 
8 | CCC1=N[C@H](c2ccccc2)c2ccccc2CN1C.Cl | 3 | 0.3 | 0.3 | 10 |  | 42 |  |  |  |  |  |  |  | 16 | 63

From ChEMBL document CHEMBL1126878, “4,5-Dihydro-1-phenyl-1H-2,4-benzodiazepines: novel antiarrhythmic agents” (J Med Chem, 1993)
